High-throughput results from PubChem BioAssay.
ROMK mod – modulates human ROMK potassium channel activity. P48048. Tet-inducible ROMK, thallium flux fluorescence; actives lie on both sides. B-score at 10 µM. 130,000 compounds, 2% hits;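 active means signal ratio slope over the read window, or its plate-corrected B-score, at least 3 SD from the plate mean, either direction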;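 further: B-score of the F/F0 ratio slope over 7 to 12 s after thallium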
PKD1 kinase inh – blocks activity of human protein kinase D1 | Q15139 | 200,000 compounds, 0.056% hits | AID 797 | PKD1 kinase fluorescence polarization assay | inhibition, % (test concentration not listed); in the data active means inhibition above about 50%
KCC2 mod – KCC2 (human) Cl- transport modulation; B-score of Tl+ flux slope (higher = more flux/activation; lower = inhibition) at 10 µM; KCC2 cells, thallium flux FluoZin-2 fluorescence; 190,000 compounds, 2.2% hits; Q9H2X9;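 active means thallium flux slope and its plate-corrected score both differing from the plate sample mean at a set confidence after two filtering rounds, in either direction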;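 further: slope of fluorescence scaled to starting intensity during 10 to 20 s after thallium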
Rad51 HR inh – Rad51 (human) homologous recombination inhibition; Q06609; hRad51 DNA strand exchange, fluorescence dequenching; inhibition, % at 10 µM; 200,000 compounds, 0.085% hits;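 active means inhibition above 40% at the single screening dose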
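Material: hRad51 filaments on single-stranded DNA; Reagent: Donor/quencher-labelled 47-bp dsDNA substrate; Compound: 10 µM final, single point; Schedule: 37 °C 15-min filament assembly, 30-min compound preincubation, 15-min exchange; Technique: FRET fluorescence, excitation 485 nm, emission 520 nm; Benchmarks: control wells and blank wells on each plate.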
KCC2 sec1 – confirmation of human KCC2 transport modulators. shares compounds with KCC2 mod. HEK293-KCC2, thallium flux, FluoZin2 fluorescence; hits give high values. normalised thallium flux (F/F0 slope) at 10 µM. 3,700 compounds, 15% hits. AID 1713;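 active means thallium flux slope above the same plate's solvent-only control mean plus 3 SD; inconclusive means the two replicate wells disagree; inactive means no significant difference from solvent-only control wells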
KCC2 bumet counter – bumetanide-insensitive thallium flux in KCC2 cells with ouabain, counter-screen | AID 1714 | 3,700 compounds, 49% hits | shares compounds with KCC2 mod | HEK293-KCC2 + bumetanide/ouabain, thallium flux FluoZin2; hits give high values | normalized thallium flux at 10 µM;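 active means thallium entry rate above the same plate's blocked-transporter control wells by more than 3 SD; inconclusive means the two repeat wells disagree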;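 further: raw slope of fluorescence over initial fluorescence between 10 and 20 s after thallium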
KCC2 sec2 – KCC2 (human) modulation, second secondary assay; shares compounds with KCC2 mod; HEK293-KCC2, thallium flux FluoZin2 fluorescence; actives lie on both sides; F/F0 rise rate, 10–20 s post-thallium; normalized thallium flux at 10 µM; 3,700 compounds, 23% hits;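 active means thallium flux slope more than 3 SD above or below the plate's solvent-only control mean, mostly below; inconclusive means the two repeat wells disagreed; inactive means no significant shift from solvent-only controls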
HEK293 Tl flux – parental HEK flux effect, counter-screen | shares compounds with KCC2 mod | HEK293 parental cells, thallium flux FluoZin2, ouabain; baseline-ratio fluorescence slope, 10–20 s after thallium | thallium flux rate (normalised fluorescence) at 10 µM | 3,700 compounds, 46% hits;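 active means thallium flux rate significantly above the same plate's solvent-only control wells, beyond their mean plus 3 SD; inconclusive means the two replicate wells gave conflicting results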
KCC2 ouabain – confirmation of human KCC2 modulators with ouabain; shares compounds with KCC2 mod; HEK293-KCC2, thallium flux FluoZin2 fluorescence; bidirectional: low = inhibitor, high = activator; raw Tl+ flux slope (below DMSO = inhibition, above = activation) at 10 µM; 3,700 compounds, 48% hits; AID 1717;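 active means thallium flux slope beyond 3 SD from same-plate DMSO control mean in most replicates, usually higher, sometimes lower; inconclusive means repeat tests gave conflicting results; inactive means no significant difference from controls in most replicates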;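 further: slope of initial-normalized fluorescence between seconds 10 and 20 after thallium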
HEK293 Tl flux2 – counter-screen for KCC2 modulators: effect in parental HEK293 cells | 3,700 compounds, 33% hits | AID 1718 | shares compounds with KCC2 mod | thallium flux FluoZin-2 fluorescence slope | thallium flux slope at 10 µM;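 active means thallium flux slope above the same plate's solvent-control mean plus 3 SD in both duplicate wells; inconclusive means duplicate wells that disagreed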;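 further: run without ouabain in cells lacking the KCC2 cotransporter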
A number is an active result; n = inactive; u = inconclusive; x = not tested or not shown. Compounds with a hit are over-represented: about 3% of the library has one in this group of screens.

SMILES	ROMK mod	PKD1 kinase inh	KCC2 mod	Rad51 HR inh	KCC2 sec1	KCC2 bumet counter	KCC2 sec2	HEK293 Tl flux	KCC2 ouabain	HEK293 Tl flux2
CC(C)OC(=O)c1cc2c(ccn2C)n1CC(=O)N1CCC(Cc2ccccc2)CC1	x	n	-5.7	n	n	n	0.024	u	0.014	n
Oc1ccccc1/C=N/NC(=S)NC1CC2CCC1C2 (stereo not drawn)	x	x	14.8	n	n	0.0371	n	0.0158	0.0304	u
CC(=O)N1CCc2ccc(S(=O)(=O)Nc3ccccc3Cl)cc21	n	n	n	n	x	x	x	x	x	x
O=C(NCc1nc2ccccc2[nH]1)C1=C[C@H](c2coc3ccccc3c2=O)C[C@H](OCc2ccc(CO)cc2)O1	x	x	n	n	x	x	x	x	x	x
CCSc1nnc(-c2cc(Br)ccc2N=Cc2c(C)[nH]n(-c3ccccc3)c2=O)c(=O)[nH]1	n	n	4.6	n	n	0.0144	n	0.0133	n	0.012
Cc1nc(Nc2cccc(C(C)O)c2)c2nnn(Cc3ccccc3F)c2n1 (stereo not drawn)	n	n	n	n	x	x	x	x	x	x
O=S(=O)(NCc1ccco1)c1ccc2c(c1)Cc1ccccc1-2	n	n	-3.99	n	n	n	n	u	u	n
NC(=O)C(c1ccc(Sc2ccccc2)nn1)c1ccc(Cl)cc1Cl (stereo not drawn)	n	n	4	n	n	n	n	n	n	n
CCN(CC)CCNc1nc(-c2ccco2)c2c(c1C#N)CC(C)(C)OC2	n	n	n	n	x	x	x	x	x	x
Cc1ccc2c(c1)c(N=NC(N)=S)c(O)n2Cc1ccccc1	x	n	4.3	n	n	0.00751	n	0.0113	n	0.0144
COc1ccc(C(=O)NCC(=O)OCC(=O)Nc2cc([N+](=O)[O-])ccc2F)cc1	n	n	n	n	x	x	x	x	x	x
CC(C)(C)NC(=O)c1cccc(NC(=O)c2ccco2)c1	n	n	n	n	x	x	x	x	x	x
CC(C)Cn1c(-c2ccc(Br)o2)n[nH]c1=S	n	n	12.1	n	0.0176	0.0398	n	0.0185	0.0319	0.0123
CCOC(=O)Cn1c(CN2CCN(C(c3ccccc3)c3ccccc3)CC2)nc2c1c(=O)n(C)c(=O)n2C	x	n	n	n	x	x	x	x	x	x
O=C(Nc1cccnc1)c1ccc(COc2cc(Cl)ccc2Cl)o1	x	n	-5.17	n	n	n	u	n	0.0158	n
N#Cc1cc2c(=O)n3ccccc3nc2n(-c2ccccc2Cl)c1=O	n	n	n	n	x	x	x	x	x	x
Cc1ccc(C)c(/C=N/n2cc(-c3ccccc3)[nH]c2=S)c1	n	n	20.8	n	0.013	0.0474	n	0.0546	0.0415	0.0144
COc1ccc2c(C)cc(SC3CCOC3=O)nc2c1 (stereo not drawn)	n	n	n	n	x	x	x	x	x	x
S=C(NCc1ccco1)Nc1ccccc1	x	n	n	n	x	x	x	x	x	x
CCN(CC)CCCNC(=O)c1cn(CCOC)c(=O)c2c1c1ccccc1n2C	x	n	x	n	n	u	n	n	n	n
Cc1sc2nc(SCC(=O)NCCO)n(C)c(=O)c2c1C	n	n	x	n	x	x	x	x	x	x
COc1cc(/C=C(\CC(=O)O)c2nc3ccccc3s2)cc(OC)c1O	n	n	n	n	x	x	x	x	x	x
O=C(Nc1cccnc1)c1ccc(COc2ccccc2Cl)o1	x	n	-8.13	n	n	u	0.022	n	u	n
CC1CN(S(=O)(=O)c2ccc(NC(=O)CCN3C(=O)c4ccccc4C3=O)cc2)CC(C)O1 (stereo not drawn)	x	n	-3.9	x	n	n	n	n	n	n
COc1ccccc1N1CCN(C(=S)NC(=O)/C=C/c2ccccc2)CC1	n	x	6.7	n	n	0.011	n	0.014	u	0.014
CCn1c(NC(=O)c2cccs2)nc2ccccc21	x	n	26.9	n	n	0.0295	n	0.0186	u	0.0215
N#Cc1c(NC(=O)c2ccccc2)sc2c1CCC2	n	n	x	n	n	n	n	n	n	n
